{"data": "Assay results of several laboratories", "SLC10A2": "Ileal sodium/bile acid cotransporter (SLC10A2, Homo sapiens, UniProt Q12908)", "AHR": "Aryl hydrocarbon receptor (AHR, Homo sapiens, UniProt P35869)", "note": "Compare with care: the assays were run in different laboratories."}
{"SMILES": "CC(C)c1cc(C2CCCN2C(=O)c2cc(-c3ccc4c(c3)OCO4)on2)no1 (stereo not drawn)", "target": "Cannabinoid receptor 2 (CNR2, Homo sapiens, UniProt P34972)", "effect on": "cAMP", "mode": "agonist", "technique": "TR-FRET", "measurement": "EC50", "value": "0.01 µM"}
{"SMILES": "CCN(CC)CCCC(C)Nc1ccnc2cc(Cl)ccc12 (stereo not drawn)", "target": "SLC10A2", "effect on": "transporter uptake", "mode": "inhibitor", "measurement": "Ki", "value": "6320 µM"}
{"SMILES": "Cc1cnc(-c2ccc(-c3ccc(NC(=O)Nc4c(F)cc(F)cc4F)cc3F)c3c2C(=O)NC3)[nH]1", "target": "Epithelial discoidin domain-containing receptor 1 (DDR1, Homo sapiens, UniProt Q08345)", "effect on": "binding", "technique": "competition with immobilised ligand", "measurement": "Kd", "value": "0.0021 µM"}
{"SMILES": "COc1ccccc1C(=O)c1c[nH]c2ccccc12", "target": "AHR", "effect on": "reporter gene", "mode": "agonist", "technique": "luciferase", "measurement": "EC50", "value": "> 10 µM"}
{"SMILES": "O=C(N[C@H]1COC(=O)[C@@H](NC(=O)c2cccc(O)c2O)COC(=O)[C@@H](NC(=O)c2cccc(O)c2O)COC1=O)c1cccc(O)c1O", "target": "Neutrophil gelatinase-associated lipocalin (LCN2, Homo sapiens, UniProt P80188, C107S)", "effect on": "binding", "technique": "fluorescence", "pH": "pH 7.4", "measurement": "Kd", "value": "0.0036 µM"}
{"SMILES": "CSCC[C@H](NC(=O)[C@@H](NC(=O)[C@@H](N)Cc1ccc(O)cc1)C(C)C)C(=O)NCC(=O)N[C@@H](Cc1c[nH]cn1)C(=O)N[C@@H](Cc1ccccc1)C(=O)O", "target": "Melanocortin receptor 5 (MC5R, Homo sapiens, UniProt P33032)", "effect on": "reporter gene", "mode": "agonist", "measurement": "EC50", "value": "> 100 µM"}
{"SMILES": "COC(=O)c1cccc(C(=O)c2c[nH]c3c2ccc2ccccc23)n1", "target": "AHR", "effect on": "reporter gene", "mode": "agonist", "technique": "luciferase", "measurement": "EC50", "value": "0.015 µM"}
{"SMILES": "COC(=O)C1=C(C)NC(C)=C(C(=O)OCC(C)C)C1c1ccccc1[N+](=O)[O-] (stereo not drawn)", "target": "SLC10A2", "effect on": "transporter uptake", "mode": "inhibitor", "measurement": "Ki", "value": "4.77 µM"}
{"SMILES": "N=C(N)c1ccc(CN)cc1", "target": "Coagulation factor X (F10, Homo sapiens, UniProt P00742)", "effect on": "binding", "technique": "BLI", "measurement": "Kd", "value": "1700 µM"}
{"SMILES": "C[C@]12C=CC(=O)C=C1CC[C@@H]1[C@@H]2C(=O)C[C@@]2(C)[C@H]1CC[C@]2(O)C(=O)CO", "target": "SLC10A2", "effect on": "transporter uptake", "mode": "inhibitor", "measurement": "Ki", "value": "1480 µM"}
{"SMILES": "C#Cc1cccc(Nc2ncnc3cc(OC)c(OCCCCCCC(=O)NO)cc23)c1", "target": "Polyamine deacetylase HDAC10 (HDAC10, Homo sapiens, UniProt Q969S8)", "effect on": "cell-free assay", "measurement": "Kd", "value": "7.38 µM"}
{"SMILES": "COC(=O)c1ccc(C(=O)c2c[nH]c3ccccc23)cc1", "target": "AHR", "effect on": "reporter gene", "mode": "agonist", "technique": "luciferase", "measurement": "EC50", "value": "> 10 µM"}
{"SMILES": "C=CCSCC1Nc2cc(Cl)c(S(N)(=O)=O)cc2S(=O)(=O)N1 (stereo not drawn)", "target": "SLC10A2", "effect on": "transporter uptake", "mode": "inhibitor", "measurement": "Ki", "value": "391 µM"}
{"SMILES": "CCOC(=O)c1cccc(C(=O)c2c[nH]c3ccccc23)n1", "target": "AHR", "effect on": "reporter gene", "mode": "agonist", "technique": "luciferase", "measurement": "EC50", "value": "1.11 µM"}
{"SMILES": "NS(=O)(=O)c1cc2c(cc1Cl)N=CNS2(=O)=O", "target": "SLC10A2", "effect on": "transporter uptake", "mode": "inhibitor", "measurement": "Ki", "value": "1220 µM"}
